Test results published in ChEMBL document CHEMBL3580647, “Discovery of potent indenoisoquinoline topoisomerase I poisons lacking the 3-nitro toxicophore” (J Med Chem, 2015).
Calls of active or inactive are those of the source. The rule behind the calls is not given here.

Assays:
MCF7 = assay: Growth inhibition of human MCF7 cells by five-dose growth inhibition assay; format: functional
HCT-116 = assay: Growth inhibition of human HCT116 cells by five-dose growth inhibition assay; format: functional
SN12C = assay: Growth inhibition of human SN12C cells by five-dose growth inhibition assay; format: functional
[1] = target: T1, DNA topoisomerase 1 (Homo sapiens) (UniProt P11387); assay: Inhibition of recombinant topoisomerase 1 (unknown origin) assessed as DNA cleavage using 3'-[32P]-labeled 117-bp DNA oligonucleotide at 1 uM by PAGE assay; set-up: Activity: scale not given: the % may be the effect or the level left
T1 sequence (whole entry): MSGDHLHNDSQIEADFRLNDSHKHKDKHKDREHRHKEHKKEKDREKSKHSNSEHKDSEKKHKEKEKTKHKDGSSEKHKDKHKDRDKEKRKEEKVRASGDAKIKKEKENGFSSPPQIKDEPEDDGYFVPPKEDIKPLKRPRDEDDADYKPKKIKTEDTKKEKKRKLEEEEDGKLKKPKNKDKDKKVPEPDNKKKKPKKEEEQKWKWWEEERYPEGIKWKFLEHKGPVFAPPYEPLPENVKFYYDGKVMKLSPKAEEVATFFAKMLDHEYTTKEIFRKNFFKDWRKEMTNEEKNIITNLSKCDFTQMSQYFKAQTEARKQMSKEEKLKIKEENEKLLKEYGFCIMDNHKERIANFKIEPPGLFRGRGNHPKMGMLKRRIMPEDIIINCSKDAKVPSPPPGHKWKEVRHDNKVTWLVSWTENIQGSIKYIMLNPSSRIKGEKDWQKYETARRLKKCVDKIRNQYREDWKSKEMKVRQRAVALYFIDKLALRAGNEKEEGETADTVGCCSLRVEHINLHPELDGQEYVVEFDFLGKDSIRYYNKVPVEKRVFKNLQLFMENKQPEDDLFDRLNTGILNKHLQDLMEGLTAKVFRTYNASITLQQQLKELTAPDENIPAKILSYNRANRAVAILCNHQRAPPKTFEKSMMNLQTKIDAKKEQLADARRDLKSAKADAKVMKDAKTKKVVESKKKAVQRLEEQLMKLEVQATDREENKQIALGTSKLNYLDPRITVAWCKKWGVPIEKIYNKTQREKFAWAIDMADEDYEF
Summary of the method: (§1)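 Approx. 2 nM 3′-[³²P]-labeled double-stranded DNA incubated with recombinant Top1 and compound at 0.1, 1, 10 or 100 μM for 20 min at 25 °C. Stopped with 0.5% SDS and run on a denaturing gel. […] Run twice.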

HOP-62 = assay: Growth inhibition of human HOP62 cells by five-dose growth inhibition assay; format: functional
[2] = (§2) Growth inhibition of human NCI60 cells assessed as cell growth at 10 uM; format: functional; details: read-out: Activity
Summary of the method: (§3)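 NCI-60 single-dose screen at 10 μM across ~60 human cancer cell lines. Reported as growth percent relative to vehicle-treated control, averaged over all lines tested as a mean growth percent.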

UACC-62 = assay: Growth inhibition of human UACC62 cells by five-dose growth inhibition assay; format: functional
[3] = Growth inhibition of human SF539 cells by five-dose growth inhibition assay; format: functional; details: SF-539
[4] = target: T1, DNA topoisomerase 1 (Homo sapiens); assay: Inhibition of recombinant topoisomerase 1 (unknown origin) assessed as DNA cleavage using 3'-[32P]-labeled 117-bp DNA oligonucleotide at 100 uM by PAGE assay; summary of the method: as §1
[5] = target: T1, DNA topoisomerase 1 (Homo sapiens); assay: Inhibition of recombinant topoisomerase 1 (unknown origin) assessed as DNA cleavage using 3'-[32P]-labeled 117-bp DNA oligonucleotide at 10 uM by PAGE assay; summary of the method: as §1
[6] = target: T1, DNA topoisomerase 1 (Homo sapiens); assay: Inhibition of recombinant topoisomerase 1 (unknown origin) assessed as DNA cleavage using 3'-[32P]-labeled 117-bp DNA oligonucleotide at 0.1 uM by PAGE assay; summary of the method: as §1
OVCAR-3 = assay: Growth inhibition of human OVCAR3 cells by five-dose growth inhibition assay; format: functional
DU-145 = assay: Growth inhibition of human DU145 cells by five-dose growth inhibition assay; format: functional
NCI60 = assay: as §2; format: functional; summary of the method: as §3

GI50 (MCF7) [nM]	GI50 (HCT-116) [nM]	Activity [1] [%]	inhibition [1]	inhibition [4]	inhibition [5]	inhibition [6]	GI50 (OVCAR-3) [nM]	GI50 (DU-145) [nM]	Compound	GI50 (SN12C) [nM]	GI50 (HOP-62) [nM]	growth at 10 µM [2] [%]	GI50 (UACC-62) [nM]	GI50 [3] [nM]	Activity (NCI60)
347	1290	75	Active	Active	Active	Active	4270		O=C1c2ccccc2-c2c1c1ccc(F)cc1c(=O)n2CCCN1CCOCC1	2340	2090	30.3	1380	2950	
		50							N#Cc1ccc2c3c(n(CCCN4CCOCC4)c(=O)c2c1)-c1ccccc1C3=O			102			
372	1620	50	Active	Active	Active	Active	6030	4070	O=C1c2ccccc2-c2c1c1ccc(Cl)cc1c(=O)n2CCCN1CCOCC1	5010	2140	44.7	3310	2400	
74	200	50					3890	603	O=C1c2ccccc2-c2c1c1ccc(I)cc1c(=O)n2CCCn1ccnc1	708	437	43.5	2290	550	
		50							O=C1c2ccccc2-c2c1c1ccc(F)cc1c(=O)n2C[C@H](O)CO			61.1			
257	437	50					2240	2090	O=C1c2ccccc2-c2c1c1ccc(Cl)cc1c(=O)n2C[C@H](O)CO	977	692	14.5	398	417	
316	398	50					100000	692	COC(=O)c1ccc2c3c(n(CCCn4ccnc4)c(=O)c2c1)-c1ccccc1C3=O	525	589	62.1	100000	490	
		20							COC(=O)c1ccc2c3c(n(CCCN4CCOCC4)c(=O)c2c1)-c1ccccc1C3=O			87.5			
		20							O=C1c2ccccc2-c2c1c1ccc(C(F)(F)F)cc1c(=O)n2C[C@H](O)CO			52.2			
		50							O=C1c2ccccc2-c2c1c1ccc(Br)cc1c(=O)n2C[C@H](O)CO			46.8			
		20							O=C1c2ccccc2-c2c1c1cc(C(F)(F)F)ccc1c(=O)n2C[C@H](O)CO			82.7			
		70							O=C1c2ccccc2-c2c1c1ccc([N+](=O)[O-])cc1c(=O)n2CCCN1CCOCC1						
		20							N#Cc1ccc2c3c(n(C[C@H](O)CO)c(=O)c2c1)-c1ccccc1C3=O			42.6			
257	646	20					1510	1100	O=C1c2ccccc2-c2c1c1ccc(C(F)(F)F)cc1c(=O)n2CCCn1ccnc1	1780	407	6.57	537	1290	
2170		100							O=C1c2ccccc2-c2c1c1ccc([N+](=O)[O-])cc1c(=O)n2CCCn1ccnc1						
191	251	50					3310	676	O=C1c2ccccc2-c2c1c1ccc(Br)cc1c(=O)n2CCCn1ccnc1	468	513	27.3	427	676	
135	309	75	Active	Active	Active	Active	1290	575	O=C1c2ccccc2-c2c1c1ccc(F)cc1c(=O)n2CCCn1ccnc1	437	490	-8.15	245	417	
		20							COC(=O)c1ccc2c3c(n(C[C@H](O)CO)c(=O)c2c1)-c1ccccc1C3=O						inactive
31		75	Active	Active	Active	Active			O=C1c2ccccc2-c2c1c1ccc(Cl)cc1c(=O)n2CCCn1ccnc1	110		0.06	74	204	
331		50						977	CN(C)CCCn1c2c(c3ccncc3c1=O)C(=O)c1ccccc1-2	955				708	
427	741	20					4370	2510	CSc1ccc2c3c(n(C[C@H](O)CO)c(=O)c2c1)-c1ccccc1C3=O	1950	1820	39.7	1380	2340	
		100							O=C1c2ccccc2-c2c1c1ccc([N+](=O)[O-])cc1c(=O)n2C[C@H](O)CO						
	30	100							CC[C@@]1(O)C(=O)OCc2c1cc1n(c2=O)Cc2cc3c(CN(C)C)c(O)ccc3nc2-1 [TOPOTECAN]	20				10	
		50							CS(=O)(=O)c1ccc2c3c(n(C[C@H](O)CO)c(=O)c2c1)-c1ccccc1C3=O			96.7			
		20	Active	Active	Active	Active			O=C1c2ccccc2-c2c1c1ccc(I)cc1c(=O)n2CCCN1CCOCC1			96			
33	112	50					4680	562	N#Cc1ccc2c3c(n(CCCn4ccnc4)c(=O)c2c1)-c1ccccc1C3=O	575	537	41.1	407	501	
		50							CS(=O)(=O)c1ccc2c3c(n(CCCn4ccnc4)c(=O)c2c1)-c1ccccc1C3=O			59.4			
		20							CSc1ccc2c3c(n(CCCn4ccnc4)c(=O)c2c1)-c1ccccc1C3=O			42.6			
		75							O=C1c2ccccc2-c2c1c1ccc(Br)cc1c(=O)n2CCCN1CCOCC1			84			
		20							O=C1c2ccccc2-c2c1c1cc(C(F)(F)F)ccc1c(=O)n2CCCn1ccnc1			49.3			

Compound	GI50 (MCF7) [nM]	GI50 (HCT-116) [nM]	Activity [1] [%]	inhibition [1]	inhibition [4]	inhibition [5]	inhibition [6]	GI50 (OVCAR-3) [nM]	GI50 (DU-145) [nM]	GI50 (SN12C) [nM]	GI50 (HOP-62) [nM]	growth at 10 µM [2] [%]	GI50 (UACC-62) [nM]	GI50 [3] [nM]	Activity (NCI60)
O=C1c2ccccc2-c2c1c1ccncc1c(=O)n2CCCN1CCOCC1			50												inactive
O=C1c2ccccc2-c2c1c1ccncc1c(=O)n2CCCn1ccnc1			20									47.5			
